The test system of experiment [1] is MKN-45. As to the kind of experiment: Antiproliferative activity against human MKN45 cells assessed as cell viability at 10 uM after 72 hrs by MTT assay relative to control. The format is functional. To be noted: MKN-45, 72 h, read-out: Activity. Put shortly: (§1)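 Single-concentration MTT screen. Log-phase cells in DMEM with 10% FCS were treated for 72 h in 96-well plates. After MTT and DMSO, absorbance was read at 570 nm. Viability was calculated relative to control as mean ± SD of three independent experiments.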
A general note: Tetrazolium assays rely on reduction of a dye to a coloured formazan, in cell work by metabolically active cells.

Experiment [2] has as its system KB. Nature of the experiment: Antiproliferative activity against human KB cells assessed as cell viability at 10 uM after 72 hrs by MTT assay relative to control. The format is functional. The settings on record: read-out: Activity. Put shortly:
as §1

Experiment [3] has as its system KB. As to the kind of experiment: Antiproliferative activity against human KB cells after 72 hrs by MTT assay. In kind it is functional, cell-based. The procedure, abridged:
(§2)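 Cells grown in DMEM with 10% heat-inactivated FCS, penicillin and streptomycin, at 37°C in 5% CO₂, and used in log phase. Cells were seeded in 96-well plates and exposed to compound for 72 h. MTT was added, then DMSO, and OD was read at 570 nm. Survival rate was calculated and IC50 taken as 50% growth inhibition.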

Experiment [4] can be described thus: Antiproliferative activity against human KBV cells after 72 hrs by MTT assay. The format is functional, cell-based. Put shortly:
as §2

A further experiment relates to HeLa. As to the kind of experiment: Antiproliferative activity against human HeLa cells after 72 hrs by MTT assay. In kind it is functional, cell-based. Put shortly: as §2
The subject of another experiment is A549. As to the kind of experiment: Antiproliferative activity against human A549 cells after 72 hrs by MTT assay. In kind it is functional, cell-based. To be noted: A549, 72 h. The procedure, abridged:
as §2

Experiment [5] relates to MKN-45. As to the kind of experiment: Antiproliferative activity against human MKN45 cells after 72 hrs by MTT assay. The format is functional, cell-based. The settings on record: MKN-45, 72 h. The procedure, abridged:
as §2

For a further experiment, the system named is BGC-823. As to the kind of experiment: Antiproliferative activity against human BGC823 cells after 72 hrs by MTT assay. The format is functional, cell-based. The settings on record: BGC-823, 72 h. Put shortly:
as §2

Another experiment concerns AGS. Nature of the experiment: Antiproliferative activity against human AGS cells after 72 hrs by MTT assay. The format is functional, cell-based. Put shortly:
as §2

The subject of experiment [6] is MKN-45. Nature of the experiment: Cell cycle arrest in human MKN45 cells assessed as apoptotic cell accumulation at 10 uM after 24 hrs by propidium iodide staining based flow cytometry (reference value: 1.51%). In kind it is functional. The procedure, abridged:
(§3)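 MKN45 cells were plated at 2×10⁵ cells/well in 6-well plates and exposed for 24 and 48 h. Cells were harvested, fixed and stained with propidium iodide (50 µg/mL). DNA content was read by FACScan flow cytometry for phase distribution. The sub-G0/G1 fraction was taken as apoptotic.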
On the technique in general: A flow cytometer gives signals particle by particle.

Experiment [7] relates to MKN-45. As to the kind of experiment: Cell cycle arrest in human MKN45 cells assessed as accumulation at G1-phase at 10 uM after 24 hrs by propidium iodide staining based flow cytometry (reference value: 67%). In kind it is functional. Put shortly: as §3
In experiment [8] the test system is MKN-45. Nature of the experiment: Cell cycle arrest in human MKN45 cells assessed as accumulation at S-phase at 10 uM after 24 hrs by propidium iodide staining based flow cytometry (reference value: 15%). In kind it is functional. Put shortly: as §3
The subject of experiment [9] is MKN-45. Nature of the experiment: Cell cycle arrest in human MKN45 cells assessed as accumulation at G2/M-phase at 10 uM after 24 hrs by propidium iodide staining based flow cytometry (reference value: 19%). In kind it is functional. Put shortly: as §3
The test system of experiment [10] is MKN-45. As to the kind of experiment: Cell cycle arrest in human MKN45 cells assessed as apoptotic cell accumulation at 10 uM after 48 hrs by propidium iodide staining based flow cytometry (reference value: 1.51%). The format is functional. Put shortly:
as §3

The test system of experiment [11] is MKN-45. Nature of the experiment: Cell cycle arrest in human MKN45 cells assessed as accumulation at G1-phase at 10 uM after 48 hrs by propidium iodide staining based flow cytometry (reference value: 67%). In kind it is functional. Put shortly:
as §3

Experiment [12] concerns MKN-45. Nature of the experiment: Cell cycle arrest in human MKN45 cells assessed as accumulation at S-phase at 10 uM after 48 hrs by propidium iodide staining based flow cytometry (reference value: 15%). The format is functional. Put shortly: as §3
Experiment [13] relates to MKN-45. As to the kind of experiment: Cell cycle arrest in human MKN45 cells assessed as accumulation at G2/M-phase at 10 uM after 48 hrs by propidium iodide staining based flow cytometry (reference value: 19%). The format is functional. The procedure, abridged: as §3
Experiment [14] deals with MKN-45. Nature of the experiment: Induction of apoptosis in human MKN45 cells assessed as increase in cleaved PARP expression at 5 to 10 uM after 48 hrs by Western blot method. The format is functional, cell-based. Put shortly:
(§4)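 MKN45 cells (2×10⁵) were treated with 5 or 10 µM. Lysates were run by electrophoresis and transferred to PVDF. Blots were probed overnight at 4°C for Bax, BCL2, PARP and β-actin (loading control), then with HRP secondary, and detected by ECL. Band density was scored in arbitrary units; three experiments.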
A general note: Immunoblotting shows a protein as a band on a membrane.

The subject of experiment [15] is MKN-45. Nature of the experiment: Induction of apoptosis in human MKN45 cells assessed as decrease in Bcl2 expression after 24 hrs by Western blot method. In kind it is functional, cell-based. Put shortly:
as §4

Experiment [16] has as its system MKN-45. As to the kind of experiment: Induction of mitochondrial membrane potential loss in human MKN45 cells at 5 to 10 uM after 24 hrs by JC-1 staining based flow cytometry. In kind it is functional, cell-based. Put shortly: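 MKN45 cells were plated at 2×10⁵ cells/well in 6-well plates and exposed to indicated concentrations for 24 h. They were stained with JC-1 for 20 min, and the change in mitochondrial membrane potential was measured by flow cytometry; three experiments.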

Experiment [17] concerns MKN-45. As to the kind of experiment: Induction of apoptosis in human MKN45 cells assessed as increase in Bax expression at 5 to 10 uM after 24 hrs by Western blot method. In kind it is functional, cell-based. The procedure, abridged: as §4
Experiment [18] deals with MKN-45. Nature of the experiment: Induction of apoptosis in human MKN45 cells assessed as increase in Bax/Bcl2 expression ratio at 5 to 10 uM after 24 hrs by Western blot method. In kind it is functional, cell-based. The procedure, abridged:
as §4

The subject of experiment [19] is MKN-45. Nature of the experiment: Antiproliferative activity against human MKN45 cells assessed as cell viability at 100 nM after 72 hrs by MTT assay relative to control. To be noted: MKN-45, 72 h, read-out: Activity. In kind it is functional. Put shortly: as §1
The test system of experiment [20] is KB. Nature of the experiment: Antiproliferative activity against human KB cells assessed as cell viability at 100 nM after 72 hrs by MTT assay relative to control. The format is functional. The settings on record: read-out: Activity. Put shortly: as §1

pIC50: −log10 of the molar value. Active and inactive are the calls of the source. The calls are words filed in the database; no cut-off is given here.

The term pIC50 denotes the negative decadic logarithm of the IC50, by convention in mol/L. The low end stands for a high IC50, the high end for a low IC50.

In the case of `CCN/C(=N/CCCN(C)C)OC(=O)c1ccccc1C(=O)OC[C@]1(C)C(=O)CC[C@@]2(C)[C@H]1CC[C@]1(C)[C@@H]2CC=C2[C@@H]3CC(C)(C)CC[C@]3(C(=O)OCc3ccccc3)CC[C@]21C`, the viability at 10 µM in the experiment with MKN-45 [1] was 7%; in the experiment on KB [2] it was 26%. Further, the negative logarithm of the IC50 (pIC50) with KB [3] is 5.32; in experiment [4], 5.09; with HeLa, 5.37; in the experiment with A549, 5.20; in the experiment with MKN-45 [5], 5.15; in the experiment on BGC-823, 5.29. The molecule further had a negative-log IC50 (pIC50) in the experiment with AGS of 5.36. Also, the Activity in the experiment on MKN-45 [6] came out at 2.47%; in the experiment on MKN-45 [7], 68%; in the experiment with MKN-45 [8] it was 11%; in the experiment with MKN-45 [9], 21%; with MKN-45 [10], 38.68%; in the experiment with MKN-45 [11], 54%. In addition, the Activity in the experiment with MKN-45 [12] is 16%; with MKN-45 [13], 31%; in the experiment with MKN-45 [15], “Dose-dependent effect”. For the same molecule, the outcome in the experiment with MKN-45 [14], in the experiment with MKN-45 [16], in the experiment with MKN-45 [17] and in the experiment on MKN-45 [18] was Active.

With `CC(=O)O[C@H]1C(=O)[C@@]2(C)[C@H]([C@H](OC(=O)c3ccccc3)[C@]3(O)C[C@H](OC(=O)[C@H](O)[C@@H](NC(=O)c4ccccc4)c4ccccc4)C(C)=C1C3(C)C)[C@]1(OC(C)=O)CO[C@@H]1C[C@@H]2O` [PACLITAXEL], the viability at 0.1 µM in the experiment on MKN-45 [19] was determined as 23%; in the experiment with KB [20], 15%.

These data come from ChEMBL document CHEMBL4130512, “Design, synthesis and biological evaluation of novel α-hederagenin derivatives with anticancer activity” (Eur J Med Chem, 2017).
